PGC1a Ac signal: compounds raising PGC1a acetylation signal, primary screen, PGC1a modulator project, cell-based, U2OS, AlphaScreen, signal-increasing mode; overnight; activation, % at 15.6 µM; 0.21% of 350,000 active; AID 651723, 2012;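 active = every replicate reaching activation of at least 50%, whatever the mean replicate activation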;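 note: hits raise the AlphaScreen acetylation signal above neutral controls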
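System: flag-PGC1a/GCN5 U2OS cells / Input: 7000 cells/well / Compound: single test concentration per compound / Incubation: overnight compound treatment, 37 °C / Technique: AlphaScreen on lysates with anti-acetyl-lysine antibody, acceptor and donor beads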
Numbers stand for hits; . = inactive. These entries were drawn from the full list.

SMILES	PGC1a Ac signal
CCN(CCNc1ccc(Cl)cc1[N+](=O)[O-])C(=O)c1cc([N+](=O)[O-])c(N(C)C)cc1OC	.
COc1ccc(NC(=O)CN(C)C(=O)c2cnc(Cl)c(Cl)c2)cc1	.
CC1(Cc2ccc(Cl)s2)C(=O)Nc2c(Cl)ccc(Cl)c21 (stereo not drawn)	65.3
Cc1nnc(Nc2ccc3c(c2)OCO3)c2ccccc12	84
O=C1C=C(c2c(O)ccc3ccccc23)c2ccccc2C1=O	.
CCCCS(=O)(=O)/C=C\C=C/S(=O)(=O)CCCC	.
COC(=O)[C@]1(Cc2ccccc2)N=C(c2ccc(OCCCO)cc2)O[C@@H]1c1ccccc1	77.2
CCN(CC)c1ccc(C(=C2C=CC(=[N+](CC)CC)C=C2)c2ccc(N(CC)CC)cc2)cc1	.
Cc1noc(C)c1S(=O)(=O)Nc1cccc2c1O[C@@H](CN(C)Cc1ccncc1)[C@@H](C)CN([C@@H](C)CO)C2=O	.
O=C(C[C@@H]1C[C@@H]2c3cc(NC(=O)Nc4ccccc4F)ccc3O[C@@H]2[C@@H](CO)O1)NCc1ccc(Oc2ccccc2)cc1	.
COC(C[C@H]1O[C@@H]1[C@H](O)[C@H](C)OCc1ccccc1)OC	.
C=C1C(=O)OC2C1CCC(C)=C1C(=O)C3OC3(C)C12 (stereo not drawn)	82.5
Cn1nc(-c2ccccn2)nc2c(=O)n(C)c(=O)nc1-2	.
CC(C)[C@H](NC(=O)NCc1cccs1)C(=O)O	.
Cc1[nH]c(=O)[nH]c(=O)c1S(=O)(=O)Nc1ccc(F)c(Cl)c1	.
COc1cccc(C(=O)N/N=C/C(Br)=C/c2ccccc2)c1	101
O=C(Cc1cccs1)N/N=C/C(Br)=C/c1ccccc1	81
Cn1c(=O)c2c(ncn2CC(=O)O)n(C)c1=O	.
O=C(c1ccc([N+](=O)[O-])s1)N1CCc2ccccc2C1	.
O=C(NC(=S)Nc1cccc(Cl)c1N1CCCCC1)c1ccco1	104.4
O=S(=O)(Nc1nc2c(s1)CCCC2)c1ccc(F)cc1	.
COc1ccc(OC)c(/C=N/NC(=O)c2[nH]ncc2Br)c1	.
Cc1ccc(S(=O)(=O)N(C)C[C@@H]2OCCCC[C@H](C)Oc3ccc(NS(C)(=O)=O)cc3C(=O)N([C@@H](C)CO)C[C@@H]2C)cc1	.
O=C(COc1ccccc1Cl)Nc1ccc(Cl)cn1	98
CC(=O)Oc1ccc(-c2csnn2)cc1	.
SMILES	PGC1a Ac signal
O=C(CCSc1nnc(-c2ccc(O)cc2)o1)N1CCOCC1	.
Cc1ccc(-c2nn(C)c(=O)c3ccccc23)cc1S(=O)(=O)NCCN(C)C	.
Cc1ccc(NC2=C(Cl)C(=O)c3ccccc3C2=O)cc1	.
Cc1ccccc1CSc1nnc(-c2ccco2)n1Cc1ccco1	.
COc1ccc(-n2c(SCC#N)nnc2-c2cccnc2)cc1	.
CNC(=O)c1nnsc1S(=O)c1ccc(Cl)cc1 (stereo not drawn)	116.7
CCOc1ccc(N2C(=O)Cc3ccccc3C2=O)cc1	.
Oc1ccc2ccccc2c1CN1CCCCC1	104
C[C@@H]1CN([C@H](C)CO)C(=O)c2cccc(NC(=O)c3nc4ccccc4s3)c2O[C@@H]1CN(C)C(=O)Nc1ccc(F)cc1	.
C[C@@H]1CN([C@@H](C)CO)C(=O)c2cccc(NC(=O)c3ccc(-c4nccs4)cc3)c2O[C@@H]1CN(C)C(=O)Nc1ccc(C(F)(F)F)cc1	.
COCC(=O)N1CC(=O)N2[C@@H](CO)[C@H](c3ccc(-c4ccncc4)cc3)[C@@H]2C1	.
COC(=O)C1=C(N)OC2=C(C(=O)CC(C)(C)C2)C1c1cccs1 (stereo not drawn)	56.9
Cc1ccccc1NCC(=O)N/N=C/C(Br)=C/c1ccccc1	150
O=C(c1ccc(CN2CCOCC2)cc1)N1CCN(Cc2ccccc2)CC1	.
COc1ccc(S(=O)(=O)N(C)C[C@@H]2Oc3cc(C#CC4CC4)ccc3S(=O)(=O)N([C@H](C)CO)C[C@@H]2C)cc1	56
COc1cc(CN2C[C@@H]3N[C@H](C2)C3c2ccc(/C=C/c3ccccc3)cc2)cc(OC)c1 (stereo partly drawn)	89
C[C@H]1CCCCO[C@@H](CN(C)C(=O)c2ccccc2)[C@@H](C)CN([C@@H](C)CO)C(=O)c2cc(NC(=O)Nc3ccc(F)cc3)ccc2O1	.
O=[N+]([O-])c1ccc(/C=N/n2c(CO)nc3ccccc32)s1	53
CCOc1ccc(S(N)(=O)=O)cc1-c1nc2c(C(C)(C)C)nn(C)c2c(=O)[nH]1	.
O=C(c1cc(-c2ccccc2)nc2ccccc12)N1N=C(C(F)F)CC1(O)C(F)F (stereo not drawn)	.
C[C@@H]1CN([C@@H](C)CO)S(=O)(=O)c2ccc(-c3ccc(F)cc3)cc2O[C@H]1CN(C)C(=O)C1CCCCC1	.
C[C@@H]1CCCCO[C@H](CN(C)C(=O)NC2CCCCC2)[C@@H](C)CN([C@@H](C)CO)C(=O)c2cc(NC(=O)NC3CCCCC3)ccc2O1	.
COc1cccc2c1C(=O)c1c(O)c3c(c(O)c1C2=O)CC(O)(C(C)=O)CC3OC1CC(N(C)C)C(O)C(C)O1 (stereo not drawn)	.
CC(C)CC#Cc1cnc2c(c1)C(=O)N([C@@H](C)CO)C[C@@H](C)[C@H](CN(C)C(=O)c1ccccc1)O2	.
NS(=O)(=O)c1ccc(CCNC(=O)c2ccc3nc4ccc(Cl)cc4c(=O)n3c2)cc1	85.3
SMILES	PGC1a Ac signal
N#Cc1ccc(-c2ccc([C@@H]3[C@@H]4CN(S(=O)(=O)c5ccc(-c6ccccc6)cc5)C[C@H]3N4)cc2)cc1	.
Cc1ccc(OCC(=O)N/N=C/c2ccc([N+](=O)[O-])o2)cc1	84
Cc1cc(C)c2nc(N3CCCC(C(=O)N4CCC(C(N)=O)CC4)C3)sc2c1 (stereo not drawn)	.
Cn1ccc2cc(OCc3ccccc3)ccc21	53.6
COc1cc(O)c(C(CC(=O)N2CCOCC2)c2ccc(N(C)C)cc2)c(OC)c1 (stereo not drawn)	.
Cc1ccc2[nH]c3ccccc3c(=O)c2c1	68.0
CC1CCCCN1C(=O)CN(C)S(=O)(=O)c1cccc2nsnc12 (stereo not drawn)	.
Cc1ccc(-c2nc(NC(=O)c3nn(C)cc3[N+](=O)[O-])sc2C)cc1	.
Nc1ccc2c(c1)C(=O)C(=O)c1ccccc1-2	.
CCOc1ccnc(OCC)c1Br	.
CC(C)(C)NC(=O)C(=O)NNC(=O)c1cccc([N+](=O)[O-])c1	.
COc1ccc(NC(=O)N(C)C[C@@H]2OCCCC[C@@H](C)Oc3ccc(NC(=O)Cc4ccccc4)cc3C(=O)N([C@H](C)CO)C[C@@H]2C)cc1	.
S=C1NC2=C(CCCC2=C2SCCS2)C(c2ccccc2)N1 (stereo not drawn)	.
C=CS(=O)(=O)N(Cc1ccccc1Br)[C@H](CO)Cc1ccccc1	.
C#CCN1[C@H](/C=C/C2CC2)[C@H](Cc2ccccc2)OC(=O)[C@@H]1[C@@H]1N[C@@H](C(=O)OC)C(C)(C)S1	.
CCOC(=O)c1nc(S(C)(=O)=O)ncc1Cl	131.7
C[C@H]1CN([C@@H](C)CO)C(=O)CCCn2nncc2CO[C@@H]1CN(C)C(=O)c1ccc(N2CCN(C)CC2)cc1	.
Cc1ccc(Cn2ccc(NC(=O)c3nn(C)cc3[N+](=O)[O-])n2)cc1	145

Assay outcomes: PubChem BioAssay, Broad Institute
